Source: ChEMBL document CHEMBL4765248, “Design, synthesis, biological evaluation and molecular docking study of novel thieno[3,2-d]pyrimidine derivatives as potent FAK inhibitors” (Eur J Med Chem, 2020)

Key:
[1] = test system: A549; experiment: Antiproliferative activity against human A549 cells assessed as reduction in cell viability measured after 24 to 72 hrs by MTT assay; type: functional, cell-based; details: dose 0.1-2.5 µM, time 24-72 hrs
[2] = test system: MDA-MB-231; experiment: Antiproliferative activity against human MDA-MB-231 cells assessed as cell viability at 2.5 uM measured after 72 hrs by MTT assay (reference value: 100%); type: functional; details: read-out: Activity
[3] = test system: MDA-MB-231; experiment: Antiproliferative activity against human MDA-MB-231 cells assessed as cell viability at 0.5 uM measured after 48 hrs by MTT assay (reference value: 100%); type: functional; details: read-out: Activity
[4] = test system: A549; experiment: Antiproliferative activity against human A549 cells assessed as cell viability at 0.1 uM measured after 48 hrs by MTT assay (reference value: 100%); type: functional; details: read-out: Activity
[5] = test system: MDA-MB-231; experiment: Induction of cell cycle arrest in human MDA-MB-231 cells assessed as accumulation of cells at G2/M phase at 0.1 uM measured after 48 hrs by PI staining based flow cytometry method (reference value: 17.40%); type: functional
[6] = biological target: Interleukin-1 receptor-associated kinase 4 (Homo sapiens) (UniProt Q9NWZ3); experiment: Inhibition of His-tagged full length human IRAK4 expressed in baculovirus expression system at 1 uM by Selectscreen kinase assay
Outline: (§1)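 Single-point screen at 1 μM final against a panel of 25 kinases using a commercial profiling service; mean of three independent experiments each run in triplicate.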

[7] = biological target: Mast/stem cell growth factor receptor Kit (Homo sapiens) (UniProt P10721); experiment: Inhibition of His-tagged human KIT cytoplasmic domain expressed in baculovirus expression system at 1 uM by Selectscreen kinase assay; outline: as §1
[8] = test system: A549; experiment: Antiproliferative activity against human A549 cells assessed as cell viability at 2.5 uM measured after 24 hrs by MTT assay (reference value: 100%); type: functional; details: read-out: Activity
[9] = test system: MDA-MB-231; experiment: Induction of apoptosis in human MDA-MB-231 cells assessed as necrotic cells at 0.1 uM incubated for 48 hrs by Annexin V-FITC/PI staining based flow cytometric analysis (reference value: 1.08%); type: functional
[10] = test system: MDA-MB-231; experiment: Induction of cell cycle arrest in human MDA-MB-231 cells assessed as accumulation of cells at S phase at 0.4 uM measured after 48 hrs by PI staining based flow cytometry method (reference value: 39.17%); type: functional
[11] = test system: MDA-MB-231; experiment: Induction of cell cycle arrest in human MDA-MB-231 cells assessed as accumulation of cells at G2/M phase at 0.4 uM measured after 48 hrs by PI staining based flow cytometry method (reference value: 17.40%); type: functional
[12] = test system: MDA-MB-231; experiment: Induction of apoptosis in human MDA-MB-231 cells assessed as viable cells at 0.1 uM incubated for 48 hrs by Annexin V-FITC/PI staining based flow cytometric analysis (reference value: 95.84%); type: functional; details: read-out: Activity
[13] = test system: MDA-MB-231; experiment: Induction of cell cycle arrest in human MDA-MB-231 cells assessed as accumulation of cells at G0/G1 phase at 0.4 uM measured after 48 hrs by PI staining based flow cytometry method (reference value: 43.43%); type: functional
[14] = test system: A549; experiment: Antiproliferative activity against human A549 cells assessed as cell viability at 0.5 uM measured after 48 hrs by MTT assay (reference value: 100%); type: functional; details: read-out: Activity
[15] = biological target: T1, Focal adhesion kinase 1 (Homo sapiens, UniProt Q05397); experiment: Inhibition of N-terminal GST-fused human truncated FAK (376 to 1052 residues) expressed in baculovirus expression system using tyrosine kinase peptide as substrate measured after 50 mins in presence of ATP by homogenous time resolved flourescence assay
Target sequence in this assay (Q05397 whole entry, the tested form may be a part): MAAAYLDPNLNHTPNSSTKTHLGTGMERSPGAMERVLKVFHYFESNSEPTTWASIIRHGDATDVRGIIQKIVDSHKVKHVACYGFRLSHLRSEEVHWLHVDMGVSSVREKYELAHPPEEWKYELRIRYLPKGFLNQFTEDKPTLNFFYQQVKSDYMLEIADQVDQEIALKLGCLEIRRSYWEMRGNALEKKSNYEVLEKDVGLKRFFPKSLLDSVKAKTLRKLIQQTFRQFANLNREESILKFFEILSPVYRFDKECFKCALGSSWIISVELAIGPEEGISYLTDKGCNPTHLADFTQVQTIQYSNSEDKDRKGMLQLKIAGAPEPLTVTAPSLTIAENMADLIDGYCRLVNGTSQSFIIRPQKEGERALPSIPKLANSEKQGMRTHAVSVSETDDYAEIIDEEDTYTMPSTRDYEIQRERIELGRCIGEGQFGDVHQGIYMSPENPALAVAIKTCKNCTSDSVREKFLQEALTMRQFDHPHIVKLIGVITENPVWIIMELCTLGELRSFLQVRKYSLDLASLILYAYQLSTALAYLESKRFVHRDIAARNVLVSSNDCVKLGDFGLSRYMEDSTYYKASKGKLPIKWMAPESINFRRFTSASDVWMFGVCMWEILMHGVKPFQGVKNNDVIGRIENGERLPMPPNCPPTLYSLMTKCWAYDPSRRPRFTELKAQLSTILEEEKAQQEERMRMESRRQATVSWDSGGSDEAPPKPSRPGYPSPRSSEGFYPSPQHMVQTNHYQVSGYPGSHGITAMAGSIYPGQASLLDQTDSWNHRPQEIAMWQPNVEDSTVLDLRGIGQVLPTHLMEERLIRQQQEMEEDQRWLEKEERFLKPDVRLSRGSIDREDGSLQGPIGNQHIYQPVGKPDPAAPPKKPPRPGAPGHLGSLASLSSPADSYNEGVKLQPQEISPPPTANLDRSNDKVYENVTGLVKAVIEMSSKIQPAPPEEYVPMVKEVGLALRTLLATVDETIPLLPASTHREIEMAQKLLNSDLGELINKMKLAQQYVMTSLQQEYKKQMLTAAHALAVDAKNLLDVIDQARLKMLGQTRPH

[16] = Intrinsic clearance in rat liver at 1 uM measured after 60 mins in presence of NADPH by LC-MS/MS analysis; type: ADME; details: 1 h
Outline: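 Rat liver microsomes (0.5 mg/mL) were incubated at 37 °C with 1 μM compound in 100 mM potassium phosphate, pH 7.4, with 10 mM MgCl2. Reaction was started with prewarmed NADPH cofactor and sampled at 0, 5, 10, 20, 30 and 60 min. Protein was precipitated with cold acetonitrile and supernatants analysed by LC-MS/MS to give half-life, 1 h remaining and intrinsic clearance.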

[17] = test system: MDA-MB-231; experiment: Induction of cell cycle arrest in human MDA-MB-231 cells assessed as accumulation of cells at S phase at 0.2 uM measured after 48 hrs by PI staining based flow cytometry method (reference value: 39.17%); type: functional
[18] = biological target: Serine/threonine-protein kinase Chk1 (Homo sapiens) (UniProt O14757); experiment: Inhibition of His-tagged full length human CHK1 expressed in baculovirus expression system at 1 uM by Selectscreen kinase assay; outline: as §1
[19] = biological target: T1, Focal adhesion kinase 1; experiment: Inhibition of GST-tagged full length human FAK expressed in baculovirus expression system at 1 uM by Selectscreen kinase assay; outline: as §1
Target sequence in this assay (Q05397 2-1052 limits assumed): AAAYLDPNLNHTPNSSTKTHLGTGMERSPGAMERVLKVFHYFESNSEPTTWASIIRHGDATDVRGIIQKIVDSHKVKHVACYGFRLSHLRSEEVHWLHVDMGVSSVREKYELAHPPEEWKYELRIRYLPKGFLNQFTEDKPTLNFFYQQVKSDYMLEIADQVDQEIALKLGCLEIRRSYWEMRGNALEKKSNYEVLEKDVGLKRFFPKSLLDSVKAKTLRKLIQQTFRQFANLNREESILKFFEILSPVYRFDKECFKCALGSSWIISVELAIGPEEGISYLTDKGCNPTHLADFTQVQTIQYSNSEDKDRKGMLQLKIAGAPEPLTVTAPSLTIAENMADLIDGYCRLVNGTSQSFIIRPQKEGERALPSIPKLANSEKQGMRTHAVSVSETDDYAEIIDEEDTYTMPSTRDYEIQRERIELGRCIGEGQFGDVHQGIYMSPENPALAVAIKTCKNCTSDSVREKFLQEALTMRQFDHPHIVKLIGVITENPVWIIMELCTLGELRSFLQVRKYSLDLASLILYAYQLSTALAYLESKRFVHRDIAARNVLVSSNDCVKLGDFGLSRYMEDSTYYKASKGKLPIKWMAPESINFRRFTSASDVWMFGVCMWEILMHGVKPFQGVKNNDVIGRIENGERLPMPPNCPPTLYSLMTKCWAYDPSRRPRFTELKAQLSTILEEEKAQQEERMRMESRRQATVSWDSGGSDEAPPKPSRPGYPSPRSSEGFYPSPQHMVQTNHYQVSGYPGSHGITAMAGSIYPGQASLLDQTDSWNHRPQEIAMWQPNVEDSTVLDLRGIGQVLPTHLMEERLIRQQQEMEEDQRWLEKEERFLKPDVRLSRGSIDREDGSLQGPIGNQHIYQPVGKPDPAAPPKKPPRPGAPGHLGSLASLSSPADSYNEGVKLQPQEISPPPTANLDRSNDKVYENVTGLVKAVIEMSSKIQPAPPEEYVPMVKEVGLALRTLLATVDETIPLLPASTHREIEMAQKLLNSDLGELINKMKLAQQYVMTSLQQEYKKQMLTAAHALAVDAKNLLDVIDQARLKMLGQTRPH

[20] = biological target: Inhibitor of nuclear factor kappa-B kinase subunit epsilon (Homo sapiens) (UniProt Q14164); experiment: Inhibition of GST-tagged full length human IKK epsilon expressed in baculovirus expression system at 1 uM by Selectscreen kinase assay; outline: as §1
[21] = test system: MDA-MB-231; experiment: Antiproliferative activity against human MDA-MB-231 cells assessed as cell viability at 2.5 uM measured after 48 hrs by MTT assay (reference value: 100%); type: functional; details: read-out: Activity
[22] = test system: MDA-MB-231; experiment: Induction of cell cycle arrest in human MDA-MB-231 cells assessed as accumulation of cells at S phase at 0.1 uM measured after 48 hrs by PI staining based flow cytometry method (reference value: 39.17%); type: functional
[23] = test system: MDA-MB-231; experiment: Antiproliferative activity against human MDA-MB-231 cells assessed as inhibition of cell growth measured after 72 hrs by MTT assay; type: functional, cell-based; details: MDA-MB-231, 72 h
Outline: (§2)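 Cells were seeded at 4000–5000/well and held 24 h at 37 °C in 5% CO2. Compounds were added at the indicated final concentrations and incubated 72 h. MTT was added (5 mg/mL in PBS, stated as final) for 4 h at 37 °C. Formazan was dissolved in DMSO and absorbance read at 490 nm. The 50% growth-inhibitory concentration is the mean of three independent experiments ± SE.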

[24] = test system: Hepatocyte growth factor receptor (Homo sapiens), P08581 [Y1235D]; experiment: Inhibition of GST-tagged partial length human MET (956-1390 residues) Y1235D mutant expressed in insect expression system at 1 uM by Selectscreen kinase assay; outline: as §1
[25] = organism: Homo sapiens; experiment: Inhibition of His-tagged human PKA catalytic domain expressed in Escherichia coli expression system at 1 uM by Selectscreen kinase assay; outline: as §1
[26] = test system: U-87 MG; experiment: Antiproliferative activity against human U-87MG cells assessed as inhibition of cell growth measured after 72 hrs by MTT assay; type: functional, cell-based, U-87MG ATCC; outline: as §2
[27] = biological target: Serine/threonine-protein kinase mTOR (Homo sapiens) (UniProt P42345); experiment: Inhibition of GST-tagged partial length human mTOR catalytic domain (1360-2549 residues) expressed in baculovirus expression system at 1 uM by Selectscreen kinase assay; outline: as §1
[28] = biological target: Tyrosine-protein kinase ZAP-70 (Homo sapiens) (UniProt P43403); experiment: Inhibition of His-tagged full-length recombinant human ZAP-70 expressed in baculovirus expression system at 1 uM by Selectscreen kinase assay; outline: as §1
Tyrosine-protein kinase ZAP-70 (Homo sapiens), sequence (P43403 whole entry): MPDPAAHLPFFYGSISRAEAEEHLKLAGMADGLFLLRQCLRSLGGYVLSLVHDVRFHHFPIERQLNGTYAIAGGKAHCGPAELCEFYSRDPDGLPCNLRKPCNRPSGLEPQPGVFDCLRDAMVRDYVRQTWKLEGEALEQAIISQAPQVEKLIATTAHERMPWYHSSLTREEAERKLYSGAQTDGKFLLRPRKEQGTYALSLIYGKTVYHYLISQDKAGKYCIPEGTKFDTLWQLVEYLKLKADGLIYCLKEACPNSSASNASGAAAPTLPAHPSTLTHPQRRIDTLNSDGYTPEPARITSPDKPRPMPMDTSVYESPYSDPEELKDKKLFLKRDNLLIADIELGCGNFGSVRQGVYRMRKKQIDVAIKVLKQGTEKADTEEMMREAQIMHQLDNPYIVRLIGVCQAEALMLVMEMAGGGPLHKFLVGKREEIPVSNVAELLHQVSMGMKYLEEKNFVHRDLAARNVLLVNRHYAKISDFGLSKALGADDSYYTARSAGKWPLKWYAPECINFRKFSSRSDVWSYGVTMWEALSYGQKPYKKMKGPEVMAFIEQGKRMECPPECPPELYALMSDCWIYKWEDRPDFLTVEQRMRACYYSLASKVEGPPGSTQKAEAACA

Inhibitor of nuclear factor kappa-B kinase subunit epsilon (Homo sapiens), sequence (Q14164 whole entry): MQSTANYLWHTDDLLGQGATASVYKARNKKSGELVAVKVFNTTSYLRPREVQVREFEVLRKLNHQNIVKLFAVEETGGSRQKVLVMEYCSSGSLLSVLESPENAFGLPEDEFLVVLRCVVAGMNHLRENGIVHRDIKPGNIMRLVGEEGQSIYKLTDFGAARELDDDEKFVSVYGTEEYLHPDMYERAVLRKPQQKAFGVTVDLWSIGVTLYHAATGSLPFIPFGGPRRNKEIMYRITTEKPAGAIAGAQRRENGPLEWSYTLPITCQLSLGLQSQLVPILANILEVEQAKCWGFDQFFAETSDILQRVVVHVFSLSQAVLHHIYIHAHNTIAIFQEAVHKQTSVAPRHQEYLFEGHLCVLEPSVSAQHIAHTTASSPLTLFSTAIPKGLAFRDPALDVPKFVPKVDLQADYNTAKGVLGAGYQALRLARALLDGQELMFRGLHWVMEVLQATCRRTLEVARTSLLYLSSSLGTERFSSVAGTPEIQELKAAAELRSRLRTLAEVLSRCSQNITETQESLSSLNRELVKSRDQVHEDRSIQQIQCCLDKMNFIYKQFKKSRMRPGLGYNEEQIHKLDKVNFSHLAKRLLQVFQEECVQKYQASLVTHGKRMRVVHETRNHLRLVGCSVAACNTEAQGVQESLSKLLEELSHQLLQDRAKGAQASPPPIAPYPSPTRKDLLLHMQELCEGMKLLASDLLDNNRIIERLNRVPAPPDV
Interleukin-1 receptor-associated kinase 4 (Homo sapiens), sequence (Q9NWZ3 whole entry): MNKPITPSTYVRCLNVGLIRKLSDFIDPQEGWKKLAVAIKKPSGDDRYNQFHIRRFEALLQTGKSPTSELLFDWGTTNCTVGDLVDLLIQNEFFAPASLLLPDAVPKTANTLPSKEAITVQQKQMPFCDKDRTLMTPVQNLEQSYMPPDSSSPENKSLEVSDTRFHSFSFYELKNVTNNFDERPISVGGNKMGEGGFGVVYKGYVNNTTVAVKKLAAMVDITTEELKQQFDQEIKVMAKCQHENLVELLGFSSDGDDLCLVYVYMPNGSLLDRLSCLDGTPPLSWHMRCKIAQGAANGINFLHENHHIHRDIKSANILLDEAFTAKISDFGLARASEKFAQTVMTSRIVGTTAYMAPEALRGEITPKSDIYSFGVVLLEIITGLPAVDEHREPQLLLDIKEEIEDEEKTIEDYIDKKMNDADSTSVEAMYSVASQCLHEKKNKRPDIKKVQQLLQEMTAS
Mast/stem cell growth factor receptor Kit (Homo sapiens), sequence (P10721 whole entry, the tested form may be a part): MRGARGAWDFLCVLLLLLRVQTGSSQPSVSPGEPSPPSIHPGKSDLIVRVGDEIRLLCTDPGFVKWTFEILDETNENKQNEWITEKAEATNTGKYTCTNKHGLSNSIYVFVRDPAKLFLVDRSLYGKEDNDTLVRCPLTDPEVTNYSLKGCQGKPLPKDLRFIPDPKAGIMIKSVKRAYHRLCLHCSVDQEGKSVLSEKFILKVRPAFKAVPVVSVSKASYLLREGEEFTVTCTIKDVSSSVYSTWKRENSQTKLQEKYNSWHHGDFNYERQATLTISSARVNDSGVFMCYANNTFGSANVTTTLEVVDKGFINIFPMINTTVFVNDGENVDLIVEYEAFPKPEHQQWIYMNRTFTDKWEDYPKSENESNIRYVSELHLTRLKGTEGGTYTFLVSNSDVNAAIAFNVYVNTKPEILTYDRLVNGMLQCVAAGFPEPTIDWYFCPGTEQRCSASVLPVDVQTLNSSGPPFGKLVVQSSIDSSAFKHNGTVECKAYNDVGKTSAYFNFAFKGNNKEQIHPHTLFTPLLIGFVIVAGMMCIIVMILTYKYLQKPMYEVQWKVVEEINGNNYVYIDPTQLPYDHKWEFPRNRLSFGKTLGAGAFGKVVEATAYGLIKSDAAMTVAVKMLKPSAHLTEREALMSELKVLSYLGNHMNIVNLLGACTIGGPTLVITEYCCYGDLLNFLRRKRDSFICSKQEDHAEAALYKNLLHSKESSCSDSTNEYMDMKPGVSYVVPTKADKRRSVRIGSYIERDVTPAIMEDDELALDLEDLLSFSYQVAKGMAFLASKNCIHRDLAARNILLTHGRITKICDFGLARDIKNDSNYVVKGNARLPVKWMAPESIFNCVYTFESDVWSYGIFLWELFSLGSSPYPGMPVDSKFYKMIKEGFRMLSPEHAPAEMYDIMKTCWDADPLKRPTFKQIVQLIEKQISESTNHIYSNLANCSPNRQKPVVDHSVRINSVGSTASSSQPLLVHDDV

inhibition [6]: 72%
inhibition [7]: 41%
IC50 [15]: 28.2 nM
CLH [16]: 18.6 µL/min/mg
inhibition [18]: 38%
inhibition [19]: 100%
inhibition [20]: 66%
IC50 [23]: 190 nM
inhibition [24]: 72%
inhibition [25]: 63%
IC50 [26]: 160 nM
inhibition [27]: 2%
inhibition [28]: 6%
SMILES: COc1ccccc1-c1csc2cnc(Nc3ccc(C(=O)NC4CCNCC4)c(F)c3)nc12
Activity [1]: Dose-dependent effect
viability at 2.5 µM [2]: 9.1%
viability at 0.5 µM [3]: 40.7%
viability at 0.1 µM [4]: 78.7%
Activity [5]: 12.79%
viability at 2.5 µM [8]: 51.5%
Activity [9]: 2.97%
Activity [10]: 40.18%
Activity [11]: 3.55%
viability at 0.1 µM [12]: 85.5%
Activity [13]: 56.27%
viability at 0.5 µM [14]: 47.4%
Activity [17]: 39.11%
viability at 2.5 µM [21]: 11.9%
Activity [22]: 41.96%
